In ChEMBL document CHEMBL1781962, “Development of Fluorescent Ligands for the Human 5-HT1A Receptor” (ACS Med Chem Lett, 2010) one finds Ki and Activity data, which are given here for twelve compounds.

pKi: −log10 of the molar value. The source made the active and inactive calls. The rule behind the calls is not given here.

The target of assay [1] is T1, 5-hydroxytryptamine receptor 1A (Homo sapiens, UniProt P08908).
T1 sequence (P08908 whole entry): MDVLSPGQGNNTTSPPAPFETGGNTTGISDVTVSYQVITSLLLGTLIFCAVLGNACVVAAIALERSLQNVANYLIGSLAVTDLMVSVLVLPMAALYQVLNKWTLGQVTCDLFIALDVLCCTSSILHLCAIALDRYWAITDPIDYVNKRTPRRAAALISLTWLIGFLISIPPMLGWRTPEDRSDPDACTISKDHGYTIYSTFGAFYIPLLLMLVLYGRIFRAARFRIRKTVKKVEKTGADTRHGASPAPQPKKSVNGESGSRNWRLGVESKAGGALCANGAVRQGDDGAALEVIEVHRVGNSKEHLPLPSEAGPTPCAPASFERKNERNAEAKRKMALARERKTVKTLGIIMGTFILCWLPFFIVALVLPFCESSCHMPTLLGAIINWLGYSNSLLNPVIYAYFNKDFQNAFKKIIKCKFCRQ
Put plainly: Displacement of [3H]8-OH-DPAT from human 5HT1A receptor expressed in EBNA gene-positive HEK293 cells after 120 mins. It counts as cell-based. In a few lines:
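Radioligand competition binding with [3H]-8-hydroxy-DPAT on membranes from transfected HEK-293 EBNA cells expressing h5-HT1AR. Buffer was 50 mM Tris-HCl, 0.5 mM MgSO4, pH 7.4. Ki was obtained from IC50 by the Cheng-Prusoff equation. Values are means ± SEM of 2–4 independent experiments, each run in triplicate.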

Assay [2] concerns the target 5-hydroxytryptamine receptor 6 (Homo sapiens) (UniProt P50406). Kind of assay: Displacement of [3H]LSD from human 5HT6 receptor expressed in HEK293 cells after 120 mins by radioligand displacement assay. It counts as cell-based. In a few lines:
(§1)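 Selectivity screen by radioligand binding at the 5-HT2A, 5-HT4e, 5-HT5a, 5-HT6 and 5-HT7 receptors. Test compound was used at a single concentration of 1 μM. Read-out was percent displacement of the corresponding radioligand.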

In assay [3] the target is 5-hydroxytryptamine receptor 4 (Homo sapiens) (UniProt Q13639). Kind of assay: Binding affinity to human 5-HT4e receptor at 1 uM by radioligand displacement assay. In a few lines:
as §1

In assay [4] the target is 5-hydroxytryptamine receptor 7 (Homo sapiens) (UniProt P34969). Kind of assay: Displacement of [3H]LSD from human 5HT7 receptor expressed in HEK293 cells at 1 uM after 120 mins by scintillation counting. It is filed as cell-based. In a few lines:
as §1

Assay [5] deals with 5-hydroxytryptamine receptor 5A (Homo sapiens) (UniProt P47898). Kind of assay: Binding affinity to human 5HT5A receptor at 1 uM by radioligand displacement assay. In a few lines: as §1
Sequence of 5-hydroxytryptamine receptor 5A (Homo sapiens) (P47898 whole entry): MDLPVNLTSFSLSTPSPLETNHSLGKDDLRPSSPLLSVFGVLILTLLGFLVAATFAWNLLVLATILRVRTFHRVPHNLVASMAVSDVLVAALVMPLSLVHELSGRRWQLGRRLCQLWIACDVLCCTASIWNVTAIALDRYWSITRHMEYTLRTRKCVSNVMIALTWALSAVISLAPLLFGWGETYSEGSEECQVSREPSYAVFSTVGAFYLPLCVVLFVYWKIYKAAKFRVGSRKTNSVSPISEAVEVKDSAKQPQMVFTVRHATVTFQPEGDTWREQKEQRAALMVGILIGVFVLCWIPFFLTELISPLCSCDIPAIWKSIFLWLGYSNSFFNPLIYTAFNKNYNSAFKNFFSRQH
In assay [6] the target is 5-hydroxytryptamine receptor 2A (Homo sapiens) (UniProt P28223). Put plainly: Binding affinity to human 5HT2A receptor at 1 uM by radioligand displacement assay. In a few lines: as §1
Sequence of 5-hydroxytryptamine receptor 2A (Homo sapiens) (P28223 whole entry): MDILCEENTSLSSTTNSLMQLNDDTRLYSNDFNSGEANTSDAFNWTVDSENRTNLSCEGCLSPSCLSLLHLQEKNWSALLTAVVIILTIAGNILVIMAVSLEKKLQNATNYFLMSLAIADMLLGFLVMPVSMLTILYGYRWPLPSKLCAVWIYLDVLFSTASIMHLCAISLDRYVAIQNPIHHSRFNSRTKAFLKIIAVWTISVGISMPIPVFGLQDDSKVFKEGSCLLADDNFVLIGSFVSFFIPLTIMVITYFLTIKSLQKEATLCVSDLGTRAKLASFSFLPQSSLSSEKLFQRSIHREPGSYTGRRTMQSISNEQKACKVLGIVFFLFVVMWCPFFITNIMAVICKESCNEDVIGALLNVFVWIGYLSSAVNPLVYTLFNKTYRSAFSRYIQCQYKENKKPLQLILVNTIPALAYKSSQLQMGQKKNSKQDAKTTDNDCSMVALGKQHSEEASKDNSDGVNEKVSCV
For assay [7], the target named is T1, 5-hydroxytryptamine receptor 1A. Put plainly: Binding affinity to human 5HT1A receptor expressed in HEK-293 EBNA cell membranes by [3H]-8-hydroxy-DPAT radioligand binding.

Sequence of 5-hydroxytryptamine receptor 4 (Homo sapiens) (Q13639 whole entry): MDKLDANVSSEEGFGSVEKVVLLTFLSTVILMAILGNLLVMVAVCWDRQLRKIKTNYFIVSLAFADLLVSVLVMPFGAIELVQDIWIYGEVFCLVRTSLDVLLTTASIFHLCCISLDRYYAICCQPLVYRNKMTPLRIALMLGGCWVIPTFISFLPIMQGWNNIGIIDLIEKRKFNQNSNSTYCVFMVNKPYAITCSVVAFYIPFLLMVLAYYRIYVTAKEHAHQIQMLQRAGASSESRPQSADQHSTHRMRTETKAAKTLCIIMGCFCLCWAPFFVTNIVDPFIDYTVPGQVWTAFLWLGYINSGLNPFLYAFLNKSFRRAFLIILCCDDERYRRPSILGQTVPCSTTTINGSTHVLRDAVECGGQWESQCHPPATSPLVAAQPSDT
Sequence of 5-hydroxytryptamine receptor 7 (Homo sapiens) (P34969 whole entry): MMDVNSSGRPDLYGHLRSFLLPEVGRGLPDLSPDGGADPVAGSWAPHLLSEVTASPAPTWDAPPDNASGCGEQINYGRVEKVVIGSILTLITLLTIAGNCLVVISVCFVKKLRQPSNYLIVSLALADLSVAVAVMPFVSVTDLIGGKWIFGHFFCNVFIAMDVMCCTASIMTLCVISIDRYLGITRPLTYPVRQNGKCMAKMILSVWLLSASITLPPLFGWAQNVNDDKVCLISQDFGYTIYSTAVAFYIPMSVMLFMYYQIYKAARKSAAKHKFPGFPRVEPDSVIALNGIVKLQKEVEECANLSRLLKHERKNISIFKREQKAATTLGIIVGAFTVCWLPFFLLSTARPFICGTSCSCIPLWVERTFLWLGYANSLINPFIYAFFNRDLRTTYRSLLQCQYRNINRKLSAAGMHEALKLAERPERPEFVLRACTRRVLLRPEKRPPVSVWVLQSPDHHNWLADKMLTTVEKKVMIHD
Sequence of 5-hydroxytryptamine receptor 6 (Homo sapiens) (P50406 whole entry): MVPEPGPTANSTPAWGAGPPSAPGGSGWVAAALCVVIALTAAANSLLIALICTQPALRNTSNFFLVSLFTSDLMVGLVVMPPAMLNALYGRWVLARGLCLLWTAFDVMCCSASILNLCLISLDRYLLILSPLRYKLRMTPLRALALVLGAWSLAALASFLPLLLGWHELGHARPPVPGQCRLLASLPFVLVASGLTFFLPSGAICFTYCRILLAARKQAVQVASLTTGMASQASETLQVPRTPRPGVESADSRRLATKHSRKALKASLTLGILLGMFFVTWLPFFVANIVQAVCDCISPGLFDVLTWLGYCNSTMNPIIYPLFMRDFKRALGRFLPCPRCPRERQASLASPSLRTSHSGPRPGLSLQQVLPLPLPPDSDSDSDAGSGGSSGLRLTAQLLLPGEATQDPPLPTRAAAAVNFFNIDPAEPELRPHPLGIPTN

`CN(C)c1cccc2c(S(=O)(=O)NCCCCCCCC34CCCN3C(=O)N(CCCCN3CCN(c5cccc6ccccc56)CC3)C4=O)cccc12` (stereo not drawn) had a negative-log Ki (pKi) in assay [1] of 8.30.
In assay [1], `CN(C)S(=O)(=O)c1ccc2cccc(N3CCN(CCCCN4C(=O)C5CCCN5C4=O)CC3)c2c1` (stereo not drawn) gave a negative logarithm of the Ki (pKi) of 8.62.
Same read-out and setting: under `COc1ccccc1N1CCN(CCCCN2C(=O)N3CCCC3(CCNCCCCCNS(=O)(=O)c3cccc4c(N(C)C)cccc34)C2=O)CC1` (stereo not drawn) stands 8.15.
For the compound `COc1ccccc1N1CCN(CCCCN2C(=O)N3CCCC3(CCCCNCCCCCNS(=O)(=O)c3cccc4c(N(C)C)cccc34)C2=O)CC1` (stereo not drawn), the negative-log Ki (pKi) in assay [1] is 8.05.
Compound `COc1ccccc1N1CCN(CCCCN2C(=O)C3CCCN3C2=O)CC1` (stereo not drawn) had a negative-log Ki (pKi) in assay [1] of 8.26. Compared with the last compound, the pKi is 0.21 log units higher.
The same measure, in the same setting: under `COc1ccccc1N1CCN(CCCCN2C(=O)N3CCCC3(CCCCNS(=O)(=O)c3cccc4c(N(C)C)cccc34)C2=O)CC1` (stereo not drawn) stands 7.96.
`CN(C)c1cccc2c(S(=O)(=O)NCCCCC34CCCN3C(=O)N(CCCCN3CCN(c5cccc6ccccc56)CC3)C4=O)cccc12` (stereo not drawn): the outcome in assay [2] and in assay [3] was inactive. Further, the Activity in assay [4], in assay [5] and in assay [6] was over 80% throughout. The results for the pKi in assay [1] and in assay [7] were 8.70 and 7.42, respectively.
`CN(C)c1cccc2c(S(=O)(=O)N3CCN(CCCCN4C(=O)C5CCCN5C4=O)CC3)cccc12` (stereo not drawn) showed a pKi in assay [1] of under 6.00.
On the same count and under the same terms, in the case of `CN(C)S(=O)(=O)c1cccc2c(N3CCN(CCCCN4C(=O)C5CCCN5C4=O)CC3)cccc12` (stereo not drawn) it was 6.46.
On the same count and under the same terms, under `COc1ccccc1N1CCN(CCCCN2C(=O)N3CCCC3(CCCCCCCNS(=O)(=O)c3cccc4c(N(C)C)cccc34)C2=O)CC1` (stereo not drawn) stands 7.82; under `O=C1C2CCCN2C(=O)N1CCCCN1CCN(c2cccc3ccccc23)CC1` (stereo not drawn), 8.62; under `CN(C)S(=O)(=O)c1ccc2c(N3CCN(CCCCN4C(=O)C5CCCN5C4=O)CC3)cccc2c1` (stereo not drawn), 7.01.
